# Measured values reported in publication PMC7383777 (Pediatric Diabetes, 2020).
# Read-outs that look alike come from different tables or passages of the source.
# Type: in vivo, human
# Conditions: for Glucose intervention needed, subjects: between 2 and 6 hours postdose
# In short: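 Randomized crossover: single s.c. pen dose of test or comparator insulin (100 U/mL) at two visits 3–22 days apart. Subjects were hospitalised 12 h and fasted to 6 h. AEs were treatment-emergent if onset was ≤7 days postdose. Hypoglycaemia followed ADA/ISPAD definitions, confirmed by meter PG <56 mg/dL and counted up to the next insulin or 16 h. Glucose was given below 56 mg/dL or at investigator discretion.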
# [1] = across the three age groups, 0.2 U/kg s.c. single dose
substance,measurement,setting,value
insulin aspart [IAsp],Safety and tolerability,[1],safe and well tolerated
same,Serious AEs,[1],No serious AEs were observed
same,Severe hypoglycemic episodes,[1],No severe hypoglycemic episodes were reported
same,"Confirmed hypoglycemic episodes (PG below 56 mg/dL), number","adults, N = 15, 0.2 U/kg s.c. single dose",three
same,"Glucose intervention needed, subjects",adults,three
same,"Glucose intervention needed, subjects",all age groups,seven
same,"Glucose intervention needed, subjects",children,three
